Source: ChEMBL document CHEMBL1944511, “Bakuchiol derivatives as novel and potent cytotoxic agents: a report” (Eur J Med Chem, 2012)

How the values were obtained:
OVCAR-5 [1] = test: Growth inhibition of human OVCAR5 cells at 50 uM after 48 hrs by sulpharhodamine B assay; type: functional; conditions: OVCAR-5, 48 h, read-out: GI
Method in brief: (§1)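 This is the SRB protein-stain assay on adherent cells in RPMI-1640/MEM with 10% FCS. Each compound in DMSO (vehicle <0.2%) was applied at a single fixed concentration for 48 h. Cells were fixed with TCA and stained with SRB, and the dye was solubilised in Tris and read at 570/620 nm. Percent growth inhibition is relative to vehicle-treated controls, reported as mean ± SD of three experiments run in triplicate.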

PC-3 [2] = test: Growth inhibition of human PC3 cells at 30 uM after 48 hrs by sulpharhodamine B assay; type: functional; conditions: PC-3, 48 h, read-out: GI
Method in brief: (§2)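 Cells grown in RPMI-1640/MEM with 10% FCS, penicillin/streptomycin, 37 °C, 5% CO2. Seeded in 96-well plates, allowed to adhere overnight, then exposed 48 h to analogs in DMSO (vehicle <0.2% in controls). TCA-fixed, stained with 0.4% SRB in 1% acetic acid, dye solubilized in 10 mM Tris base, OD 570 nm (ref 620 nm). Mean ± SD of three experiments run in triplicate.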

HeLa [3] = test: Growth inhibition of human HeLa cells at 50 uM after 48 hrs by sulpharhodamine B assay; type: functional; conditions: read-out: GI; method in brief: as §1
MCF7 [4] = test: Growth inhibition of human MCF7 cells at 30 uM after 48 hrs by sulpharhodamine B assay; type: functional; conditions: MCF7, 48 h, read-out: GI; method in brief: as §1
HEp-2 [5] = test: Growth inhibition of human Hep2 cells at 30 uM after 48 hrs by sulpharhodamine B assay; type: functional; conditions: HEp-2, 48 h, read-out: GI; method in brief: as §1
THP-1 [6] = test: Growth inhibition of human THP1 cells at 50 uM after 48 hrs by sulpharhodamine B assay; type: functional; conditions: THP-1, 48 h, read-out: GI; method in brief: as §2
OVCAR-5 [7] = test: Growth inhibition of human OVCAR5 cells at 30 uM after 48 hrs by sulpharhodamine B assay; type: functional; conditions: OVCAR-5, 48 h, read-out: GI; method in brief: as §1
HeLa [8] = test: Growth inhibition of human HeLa cells at 30 uM after 48 hrs by sulpharhodamine B assay; type: functional; conditions: read-out: GI; method in brief: as §1
HEp-2 [9] = test: Growth inhibition of human Hep2 cells at 50 uM after 48 hrs by sulpharhodamine B assay; type: functional; conditions: HEp-2, 48 h, read-out: GI; method in brief: as §1
A549 [10] = test: Growth inhibition of human A549 cells at 30 uM after 48 hrs by sulpharhodamine B assay; type: functional; conditions: A549, 48 h, read-out: GI; method in brief: as §1
PC-3 [11] = test: Growth inhibition of human PC3 cells at 50 uM after 48 hrs by sulpharhodamine B assay; type: functional; conditions: PC-3, 48 h, read-out: GI; method in brief: as §2
IMR-32 [12] = test: Growth inhibition of human IMR32 cells at 50 uM after 48 hrs by sulpharhodamine B assay; type: functional; conditions: IMR-32, 48 h, read-out: GI; method in brief: as §1
T47D = test: Cytotoxicity against human T47D cells; type: functional, cell-based
MCF7 [13] = test: Growth inhibition of human MCF7 cells at 50 uM after 48 hrs by sulpharhodamine B assay; type: functional; conditions: MCF7, 48 h, read-out: GI; method in brief: as §1
IMR-32 [14] = test: Growth inhibition of human IMR32 cells at 30 uM after 48 hrs by sulpharhodamine B assay; type: functional; conditions: IMR-32, 48 h, read-out: GI; method in brief: as §1
THP-1 [15] = test: Growth inhibition of human THP1 cells at 30 uM after 48 hrs by sulpharhodamine B assay; type: functional; conditions: THP-1, 48 h, read-out: GI; method in brief: as §2
A549 [16] = test: Growth inhibition of human A549 cells at 50 uM after 48 hrs by sulpharhodamine B assay; type: functional; conditions: A549, 48 h, read-out: GI; method in brief: as §1

C=C[C@@](C)(/C=C/c1ccc(O)cc1)CCC=C(C)C [BAKUCHIOL] showed an inhibition of growth at 50 µM (OVCAR-5 [1]) of 66%, an inhibition of growth at 30 µM (PC-3 [2]) of 21% and an inhibition of growth at 50 µM (HeLa [3]) of 55%. The inhibition of growth at 30 µM (MCF7 [4]) was 33%, the inhibition of growth at 30 µM (HEp-2 [5]) was 20% and the inhibition of growth at 50 µM (THP-1 [6]) was 74%. It also gave an inhibition of growth at 30 µM (OVCAR-5 [7]) of 25%, an inhibition of growth at 30 µM (HeLa [8]) of 20% and an inhibition of growth at 50 µM (HEp-2 [9]) of 53%. The inhibition of growth at 30 µM (A549 [10]) was 30%, the inhibition of growth at 50 µM (PC-3 [11]) was 58% and the inhibition of growth at 50 µM (IMR-32 [12]) was 58%. For the same compound, the IC50 (T47D) was 28.9 µM, the inhibition of growth at 50 µM (MCF7 [13]) was 63% and the inhibition of growth at 30 µM (IMR-32 [14]) was 31%. It also gave an inhibition of growth at 30 µM (THP-1 [15]) of 44% and an inhibition of growth at 50 µM (A549 [16]) of 63%.
